Results on 4 molecules are retold here after ChEMBL document CHEMBL1149096 (J Med Chem, 2004).

The source made the active and inactive calls. Square brackets hold non-standard residues; d marks the D form. Peptide text beside a SMILES is read from it. NMeF = CN[C@@H](Cc1ccccc1)C(=O)O

The species entered for one assay is Cavia porcellus. The assay can be described thus: Selectivity given as ratio of kappa receptor to delta receptor.
The target of assay [1] is Opioid receptors; mu & delta (Rattus norvegicus) (UniProt P33533+P33535). Put plainly: Selectivity given as ratio of mu receptor to delta receptor. It is filed as protein assay.
Sequence of Opioid receptors; mu & delta (Rattus norvegicus) (P33533 whole entry, looked up): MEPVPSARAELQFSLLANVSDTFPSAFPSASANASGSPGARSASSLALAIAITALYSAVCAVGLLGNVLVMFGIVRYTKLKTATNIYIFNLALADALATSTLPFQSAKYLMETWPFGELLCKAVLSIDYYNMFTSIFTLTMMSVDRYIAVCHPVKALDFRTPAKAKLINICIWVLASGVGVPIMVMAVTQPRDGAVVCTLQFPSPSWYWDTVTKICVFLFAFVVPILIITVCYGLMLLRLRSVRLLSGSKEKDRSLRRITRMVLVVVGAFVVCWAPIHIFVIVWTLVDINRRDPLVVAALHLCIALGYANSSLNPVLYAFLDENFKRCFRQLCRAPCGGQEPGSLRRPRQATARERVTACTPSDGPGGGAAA
Sequence of Opioid receptors; mu & delta (Rattus norvegicus) (P33535 whole entry, looked up): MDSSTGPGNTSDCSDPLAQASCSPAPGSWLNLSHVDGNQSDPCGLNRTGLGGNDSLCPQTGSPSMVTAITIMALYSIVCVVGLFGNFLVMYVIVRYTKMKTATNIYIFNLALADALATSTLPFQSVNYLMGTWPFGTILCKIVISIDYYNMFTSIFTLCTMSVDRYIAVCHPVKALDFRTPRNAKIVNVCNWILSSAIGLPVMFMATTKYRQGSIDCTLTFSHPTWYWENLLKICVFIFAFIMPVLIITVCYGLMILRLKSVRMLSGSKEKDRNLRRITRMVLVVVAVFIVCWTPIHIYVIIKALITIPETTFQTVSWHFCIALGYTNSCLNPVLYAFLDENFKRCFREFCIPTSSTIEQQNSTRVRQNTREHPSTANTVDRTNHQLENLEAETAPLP
For assay [2], the target named is Delta-type opioid receptor (Rattus norvegicus, UniProt P33533). Put plainly: Binding affinity at opioid receptor delta 1 by displacement of [3H]DADLE in rat brain membrane. The format is cell membranes. (In general: Loss of bound radioactivity is the signal in a displacement assay; it reports binding, not function.)
Sequence of Delta-type opioid receptor (Rattus norvegicus, UniProt P33533) (P33533 whole entry): as the sequence (P33533 whole entry, looked up) above
In assay [3] the target is T1, Kappa-type opioid receptor (Cavia porcellus, UniProt P41144). The assay can be described thus: Binding affinity at Opioid receptor kappa 1 by displacement of [3H]U-69593 in guinea pig brain membranes. The format is cell membranes, Membrane.
T1 sequence (P41144 whole entry): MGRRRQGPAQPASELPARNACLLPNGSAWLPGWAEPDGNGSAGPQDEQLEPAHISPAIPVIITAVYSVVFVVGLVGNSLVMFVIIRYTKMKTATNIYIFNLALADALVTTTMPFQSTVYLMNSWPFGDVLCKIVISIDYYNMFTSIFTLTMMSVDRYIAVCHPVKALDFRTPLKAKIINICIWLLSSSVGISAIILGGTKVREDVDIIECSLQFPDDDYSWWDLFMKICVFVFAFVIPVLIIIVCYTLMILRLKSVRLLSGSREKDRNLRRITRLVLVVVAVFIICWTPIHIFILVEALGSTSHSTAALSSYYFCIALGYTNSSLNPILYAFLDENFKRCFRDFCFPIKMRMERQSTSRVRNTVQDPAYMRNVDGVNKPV
The target in assay [4] is Mu-type opioid receptor (Rattus norvegicus, UniProt P33535). Put plainly: Binding affinity at Opioid receptor mu 1 by displacement of [3H]DAMGO at 1.4 to 3.0 nM in rat brain membrane. It is filed as cell membranes. The method, boiled down:
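Rat brain membranes freshly homogenised in ice-cold 10 mM Tris-HCl pH 7.0, centrifuged twice at 30000g, then resuspended in 50 mM Tris-HCl pH 7.4. […] Nonspecific binding was defined with 20 µM levallorphan. Two experiments were pooled and fitted by logistic regression, with Ki = IC50/(1+[L]/Kd).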

In assay [5] the target is T2, Mu-type opioid receptor (Cavia porcellus, UniProt P97266). The assay can be described thus: Agonistic activity towards Opioid receptor mu 1 was determined in [35S]GTP-gamma-S, binding assay in guinea pig caudate; g = not active as an agonist. The format is functional. In outline: (§1)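 Guinea pig caudate membranes (10-20 µg protein) incubated 3 h at 22 °C in Tris-HCl pH 7.4 containing 100 mM NaCl, 10 mM MgCl2, 1 mM EDTA, 100 µM GDP and 0.05-0.1 nM [35S]GTP-γ-S, then filtered and counted. Nonspecific binding defined with 10 µM GTP-γ-S. Site isolation used CTAP, nor-BNI, NTI or TIPP. […] Three experiments pooled; logistic fit.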
T2 sequence (P97266 whole entry): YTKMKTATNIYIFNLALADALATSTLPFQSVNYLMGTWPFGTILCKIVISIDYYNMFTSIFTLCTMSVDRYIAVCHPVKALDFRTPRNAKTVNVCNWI
(Binding of GTPγS marks nucleotide exchange on a G protein.)

The species entered for assay [6] is Mus musculus. The assay can be described thus: Antinociceptive effect was determined by the ability to exhibit 80% reduction of naloxone induced sensitivity; Yes. It is filed as functional, organism-based.
Assay [7] addresses T1, Kappa-type opioid receptor. Put plainly: Agonistic activity towards Opioid receptor kappa 1 was determined in [35S]GTP-gamma-S, binding assay in guinea pig caudate. It is filed as functional. In outline: as §1
Assay [8] concerns the target T2, Mu-type opioid receptor. The assay can be described thus: Inhibitory concentration for inhibition of Opioid receptor mu 1 induced contractions in guinea pig ileum (GPI) smooth muscle assays. The format is functional, tissue-based. In outline: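 Electrically stimulated MVD (male ICR mice, 25-40 g) and GPI longitudinal muscle myenteric plexus strips (male Hartley guinea pigs, 250-500 g). Baths held 37 °C oxygenated Krebs bicarbonate (Mg-free for MVD), tension 1 g GPI / 0.5 g MVD. Stimulation 0.1 Hz, 0.4 ms pulses (2 ms MVD), supramaximal voltage. IC50 from two to four tissues by nonlinear least squares.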

Assay [9] addresses Delta-type opioid receptor (Mus musculus) (UniProt P32300). To be noted: Vas deferens.
Assay [10] concerns the target T2, Mu-type opioid receptor. Put plainly: Apparent binding affinity of compound was determined by antagonism towards Opioid receptor mu 1in [35S]GTP-gamma-S, binding assay in guinea pig caudate; i = could not be calculated because of agonist activity. It is filed as functional.
Assay [11] has as its system Mus musculus. The assay can be described thus: Analgesic activity was calculated at time of peak drug effect when administered (icv) in mouse warm-water tail withdrawal assay. The format is functional. The method, boiled down:
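Male ICR mice dosed icv (5 µL; water or 100% DMSO) under light ether anaesthesia. 55 °C warm-water tail withdrawal read at 10-180 min, cutoff 10 s. %MPE = 100 × (test − control)/(cutoff − control). A50 and 95% CI taken at peak effect by linear regression.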

Assay [12] deals with Mu-type opioid receptor (Cavia porcellus) (UniProt P97266). To be noted: Ileum, filed as agonist.
Sequence of Mu-type opioid receptor (Cavia porcellus) (P97266 whole entry): as above
Assay [13] deals with Delta-type opioid receptor (Mus musculus, UniProt P32300). The assay can be described thus: Inhibitory concentration required for 50 percent inhibition of opioid receptor delta 1 induced contractions in mouse vas deferens (MVD) smooth muscle contraction assays. The format is functional. In outline:
(§2)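 Electrically stimulated MVD (male ICR mice, 25-40 g) and GPI longitudinal muscle myenteric plexus strips (male Hartley guinea pigs, 250-500 g). Baths held 37 °C oxygenated Krebs bicarbonate (Mg-free for MVD), tension 1 g GPI / 0.5 g MVD. Stimulation 0.1 Hz, 0.4 ms pulses (2 ms MVD), supramaximal voltage. […] IC50 from two to four tissues by nonlinear least squares.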

The target in assay [14] is Delta-type opioid receptor (Mus musculus) (UniProt P32300). To be noted: Vas deferens; filed as agonist.
Sequence of Delta-type opioid receptor (Mus musculus) (P32300 whole entry): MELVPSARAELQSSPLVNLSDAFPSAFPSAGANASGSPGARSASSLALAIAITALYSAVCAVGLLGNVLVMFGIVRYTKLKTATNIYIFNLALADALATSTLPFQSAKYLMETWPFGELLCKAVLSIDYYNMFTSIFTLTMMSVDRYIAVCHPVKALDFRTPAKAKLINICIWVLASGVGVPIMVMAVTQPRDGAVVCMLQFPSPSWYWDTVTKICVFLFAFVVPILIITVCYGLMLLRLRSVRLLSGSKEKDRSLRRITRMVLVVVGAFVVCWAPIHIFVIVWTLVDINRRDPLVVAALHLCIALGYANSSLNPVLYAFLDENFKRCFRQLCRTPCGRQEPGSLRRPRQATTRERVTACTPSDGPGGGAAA
Assay [15] has as its target T1, Kappa-type opioid receptor. Put plainly: Agonistic activity towards Opioid receptor kappa 1 was determined in [35S]GTP-gamma-S, binding assay in guinea pig caudate; g = not active as an agonist. The format is functional. The method, boiled down:
as §1

The target in assay [16] is Delta-type opioid receptor (Mus musculus) (UniProt P32300). The assay can be described thus: Agonist activity by the maximum response towards opioid receptor delta 1 induced contractions in mouse vas deferens (MVD) smooth muscle contraction assays. It is filed as functional, tissue-based. In outline:
as §2

The species named for assay [17] is Mus musculus. The assay can be described thus: Antinociceptive effect was determined at 300 nM in mouse. It is filed as functional.
Assay [18] is filed under the species Mus musculus. The assay can be described thus: Antinociceptive effect was determined by the ability to exhibit 80% reduction of naloxone induced sensitivity; Partial. The format is functional, organism-based.
The target of assay [19] is Mu-type opioid receptor (Cavia porcellus) (UniProt P97266). To be noted: Ileum, filed as agonist. The source holds these as a separate data set.

Sequence of Mu-type opioid receptor (Rattus norvegicus, UniProt P33535) (P33535 whole entry): as the sequence (P33535 whole entry, looked up) above
Sequence of Delta-type opioid receptor (Mus musculus, UniProt P32300) (P32300 whole entry): as the sequence (P32300 whole entry) above

For `COc1ccc2c3c1O[C@H]1c4ncc(-c5ccccc5)cc4C[C@@]4(O)[C@@H](C2)N(C)CC[C@]314`, the values for the Ratio (in the assay listed under Cavia porcellus; in assay [1]) were above 294 and 26, respectively. The values for the Ki (in [2]; in [3]; at Mu-type opioid receptor [4]) were 0.034 µM, above 10 µM and 0.894 µM, respectively.

Take `CN1CC[C@]23c4c5ccc(O)c4O[C@H]2c2ncc(-c4ccc(Cl)cc4)cc2C[C@H]3[C@H]1C5`: the Ratio in the assay filed under Cavia porcellus came to 18; in assay [1] it was 34. For the same molecule, the EC50 at Mu-type opioid receptor [5] (read-out: EC50) is 0.9 µM; in [7], “Not Active”. For the same molecule, the result in the assay listed under Mus musculus [6] was Active. At Mu-type opioid receptor [8], this molecule returned an IC50 of 0.177 µM. Besides, the results for the Ke in [9] and in [12] were 21.9 nM and “Agonist”, respectively. On Mu-type opioid receptor [10], the Ki result is reported as “Agonist”. In addition, in the assay on Mus musculus [11], the A50 is reported as 42.8 nM.

With `CN(C(=O)[C@@H]1CCCN1C(=O)[C@@H](N)Cc1ccc(O)cc1)[C@@H](Cc1ccccc1)C(=O)N1CCC[C@@H]1C(N)=O` (H-YP[NMeF][dP]-NH2), the results for the IC50 (in assay [13]; on Mu-type opioid receptor [8]) were 0.243 µM and 0.0594 µM, respectively. Besides, the Ke entry in assay [14] and in assay [12] was “Agonist” in each case.

Take `CN1CC[C@]23c4c5ccc(O)c4O[C@H]2c2ncc(-c4ccc(Cl)cc4)cc2C[C@@]3(O)[C@H]1C5`: the EC50 entry (in [15]; at Mu-type opioid receptor [5]) was “Not Active” in each case. Moreover, the figures for the Ratio (in the assay listed under Cavia porcellus; in assay [1]) were 120 and 59, respectively. In addition, the Response in assay [16] is 58%. The Activity in the assay filed under Mus musculus [17] was 43%; in the assay filed under Mus musculus [18], “Weak activity”. Also, the Ki in [2] is 0.0039 µM. In addition, the Ke entry in assay [19] is “Agonist”; in assay [9] it was 38.2.

As a reminder, the EC50 is the concentration that produces a half-maximal response. One may read the IC50 as the concentration that gives 50% inhibition. A low value points to inhibition by little substance.
